In brackets after ≈: the same amount, converted by molar mass.
What was measured:
[1] = biological target: T1, Dual specificity tyrosine-phosphorylation-regulated kinase 1A (Homo sapiens, UniProt Q13627); assay: Displacement of Kinase tracer 236 from biotinylated DYRK1A (unknown origin) expressed in Escherichia coli BL21 (DE3) incubated for 1.5 hrs by TR-FRET assay
[2] = biological target: T1, Dual specificity tyrosine-phosphorylation-regulated kinase 1A; assay: Binding affinity to biotinylated DYRK1A (unknown origin) expressed in Escherichia coli BL21 (DE3) assessed as dissociation constant measured up to 5 min by SPR method
[3] = Metabolic stability in human liver microsomes; format: ADME, Microsome; conditions: read-out: Stabilty
[4] = Metabolic stability in rat liver microsomes; format: ADME, Microsome; conditions: read-out: Stabilty
[5] = Thermodynamic solubility of the compound at pH 6.8; format: physicochemical; conditions: buffer, read-out: Therm_solubility
Summary of the method: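 Thermodynamic solubility measured at pH 6.8 in a single experiment, reported in […].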

[6] = biological target: Dual specificity tyrosine-phosphorylation-regulated kinase 1B (Homo sapiens) (UniProt Q9Y463); assay: Inhibition of wild-type human full length DYRK1B (M1 to S629 residues) expressed in bacterial expression system assessed as remaining activity at 1 uM by Kinomescan method relative to control
Summary of the method: (§1)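 KINOMEscan competition binding panel run with inhibitor at 1 μM; read-out is remaining kinase activity (percent of control).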

[7] = biological target: T2, Dual specificity tyrosine-phosphorylation-regulated kinase 2 (Homo sapiens) (UniProt Q92630); assay: Inhibition of wild-type human full length DYRK2 (M1 to S528 residues) expressed in mammalian expression system assessed as remaining activity at 1 uM by Kinomescan method relative to control; summary of the method: as §1
T2 sequence (whole entry): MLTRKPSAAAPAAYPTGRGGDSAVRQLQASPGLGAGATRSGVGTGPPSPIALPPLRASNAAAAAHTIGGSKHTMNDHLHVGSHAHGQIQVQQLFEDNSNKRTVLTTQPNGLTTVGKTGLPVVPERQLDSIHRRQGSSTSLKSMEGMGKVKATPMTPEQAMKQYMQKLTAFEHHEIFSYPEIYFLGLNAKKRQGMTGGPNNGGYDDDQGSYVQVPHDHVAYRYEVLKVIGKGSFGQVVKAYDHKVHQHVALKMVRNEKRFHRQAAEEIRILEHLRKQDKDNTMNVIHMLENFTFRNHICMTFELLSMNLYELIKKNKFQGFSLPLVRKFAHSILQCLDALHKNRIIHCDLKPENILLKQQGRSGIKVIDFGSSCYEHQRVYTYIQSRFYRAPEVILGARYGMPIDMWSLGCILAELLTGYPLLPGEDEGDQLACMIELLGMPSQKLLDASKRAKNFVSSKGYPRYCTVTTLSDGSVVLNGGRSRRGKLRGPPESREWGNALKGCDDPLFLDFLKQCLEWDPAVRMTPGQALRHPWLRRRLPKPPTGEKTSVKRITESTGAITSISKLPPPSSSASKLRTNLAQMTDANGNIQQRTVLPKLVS

[8] = biological target: Dual specificity protein kinase CLK1 (Homo sapiens, UniProt P49759); assay: Inhibition of wild-type human full length CLK1 (M1 to I484 residues) expressed in bacterial expression system assessed as remaining activity at 1 uM by Kinomescan method relative to control; summary of the method: as §1
[9] = biological target: Dual specificity protein kinase CLK2 (Homo sapiens) (UniProt P49760); assay: Inhibition of wild-type human partial length CLK2 (D144 to R498 residues) expressed in bacterial expression system assessed as remaining activity at 1 uM by Kinomescan method relative to control; summary of the method: as §1
[10] = biological target: Dual specificity protein kinase CLK3 (Homo sapiens) (UniProt P49761); assay: Inhibition of wild-type human full length CLK3 (M1 to R490 residues) expressed in bacterial expression system assessed as remaining activity at 1 uM by Kinomescan method relative to control; summary of the method: as §1
[11] = biological target: Cyclin-dependent kinase 2 (Homo sapiens) (UniProt P24941); assay: Inhibition of wild-type human full length CDK2 (M1 to L298 residues) expressed in bacterial expression system assessed as remaining activity at 1 uM by Kinomescan method relative to control; summary of the method: as §1
[12] = biological target: Glycogen synthase kinase-3 beta (Homo sapiens) (UniProt P49841); assay: Inhibition of wild-type human full length GSK3B (M1 to T433 residues) expressed in mammalian expression system assessed as remaining activity at 1 uM by Kinomescan method relative to control; summary of the method: as §1
[13] = biological target: T1, Dual specificity tyrosine-phosphorylation-regulated kinase 1A; assay: Inhibition of human DYRK1A-mediated tau phosphorylation expressed in HEK293 cells incubated for 2 hrs by ELISA; format: cell-based

Sequence of Dual specificity protein kinase CLK1 (P49759 whole entry, looked up, the tested form may be a part): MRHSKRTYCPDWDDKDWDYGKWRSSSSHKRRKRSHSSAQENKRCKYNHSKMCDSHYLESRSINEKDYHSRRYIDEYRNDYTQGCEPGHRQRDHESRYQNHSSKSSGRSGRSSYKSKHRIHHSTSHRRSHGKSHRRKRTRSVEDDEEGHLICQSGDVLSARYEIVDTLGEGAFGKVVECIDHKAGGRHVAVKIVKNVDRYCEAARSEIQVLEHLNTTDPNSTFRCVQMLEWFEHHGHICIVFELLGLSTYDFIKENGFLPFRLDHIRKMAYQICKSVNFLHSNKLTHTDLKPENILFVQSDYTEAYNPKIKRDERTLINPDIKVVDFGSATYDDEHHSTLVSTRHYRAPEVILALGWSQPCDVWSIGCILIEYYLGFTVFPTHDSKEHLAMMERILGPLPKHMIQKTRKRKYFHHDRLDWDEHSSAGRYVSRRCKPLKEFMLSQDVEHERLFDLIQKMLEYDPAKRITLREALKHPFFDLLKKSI
Sequence of Glycogen synthase kinase-3 beta (Homo sapiens) (P49841 whole entry, looked up, the tested form may be a part): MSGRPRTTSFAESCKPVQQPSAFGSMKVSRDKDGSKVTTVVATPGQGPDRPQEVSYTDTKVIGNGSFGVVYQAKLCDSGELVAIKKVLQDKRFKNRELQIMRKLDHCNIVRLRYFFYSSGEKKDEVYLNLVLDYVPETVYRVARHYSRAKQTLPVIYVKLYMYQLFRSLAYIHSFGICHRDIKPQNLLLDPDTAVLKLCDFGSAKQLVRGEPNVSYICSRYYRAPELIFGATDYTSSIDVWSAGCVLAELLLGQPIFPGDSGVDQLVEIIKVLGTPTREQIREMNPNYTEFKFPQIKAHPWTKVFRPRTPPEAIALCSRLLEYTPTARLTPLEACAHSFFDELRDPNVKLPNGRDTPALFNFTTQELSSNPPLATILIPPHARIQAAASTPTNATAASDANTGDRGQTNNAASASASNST
Sequence of Dual specificity protein kinase CLK2 (Homo sapiens) (P49760 whole entry, looked up, the tested form may be a part): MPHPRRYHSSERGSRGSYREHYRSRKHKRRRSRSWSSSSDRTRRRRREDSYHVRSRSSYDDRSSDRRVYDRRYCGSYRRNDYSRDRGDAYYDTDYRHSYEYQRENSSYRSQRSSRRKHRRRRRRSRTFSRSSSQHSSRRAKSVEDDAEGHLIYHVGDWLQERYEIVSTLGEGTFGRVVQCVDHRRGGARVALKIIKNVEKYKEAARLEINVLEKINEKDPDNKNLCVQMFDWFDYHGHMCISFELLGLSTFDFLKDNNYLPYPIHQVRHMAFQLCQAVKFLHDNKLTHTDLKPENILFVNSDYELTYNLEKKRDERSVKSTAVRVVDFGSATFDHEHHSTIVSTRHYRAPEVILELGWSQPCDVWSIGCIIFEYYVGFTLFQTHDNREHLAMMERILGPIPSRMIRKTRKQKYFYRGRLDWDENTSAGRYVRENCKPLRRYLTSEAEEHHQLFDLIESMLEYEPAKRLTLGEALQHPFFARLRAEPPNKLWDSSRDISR
Sequence of Dual specificity protein kinase CLK3 (Homo sapiens) (P49761 whole entry, looked up, the tested form may be a part): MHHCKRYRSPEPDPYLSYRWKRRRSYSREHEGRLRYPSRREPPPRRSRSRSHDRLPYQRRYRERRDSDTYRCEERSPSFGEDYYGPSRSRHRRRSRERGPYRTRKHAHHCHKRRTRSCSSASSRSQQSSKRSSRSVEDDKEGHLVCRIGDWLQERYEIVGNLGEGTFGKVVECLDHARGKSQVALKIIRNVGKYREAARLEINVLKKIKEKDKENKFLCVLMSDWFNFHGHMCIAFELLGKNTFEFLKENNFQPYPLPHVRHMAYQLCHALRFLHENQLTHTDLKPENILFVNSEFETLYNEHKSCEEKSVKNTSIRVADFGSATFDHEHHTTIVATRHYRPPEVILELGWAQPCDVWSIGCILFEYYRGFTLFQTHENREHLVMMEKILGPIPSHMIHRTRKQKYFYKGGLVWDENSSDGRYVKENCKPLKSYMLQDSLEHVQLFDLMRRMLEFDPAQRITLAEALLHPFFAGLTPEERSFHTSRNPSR
Sequence of Dual specificity tyrosine-phosphorylation-regulated kinase 1B (Homo sapiens) (Q9Y463 whole entry, looked up, the tested form may be a part): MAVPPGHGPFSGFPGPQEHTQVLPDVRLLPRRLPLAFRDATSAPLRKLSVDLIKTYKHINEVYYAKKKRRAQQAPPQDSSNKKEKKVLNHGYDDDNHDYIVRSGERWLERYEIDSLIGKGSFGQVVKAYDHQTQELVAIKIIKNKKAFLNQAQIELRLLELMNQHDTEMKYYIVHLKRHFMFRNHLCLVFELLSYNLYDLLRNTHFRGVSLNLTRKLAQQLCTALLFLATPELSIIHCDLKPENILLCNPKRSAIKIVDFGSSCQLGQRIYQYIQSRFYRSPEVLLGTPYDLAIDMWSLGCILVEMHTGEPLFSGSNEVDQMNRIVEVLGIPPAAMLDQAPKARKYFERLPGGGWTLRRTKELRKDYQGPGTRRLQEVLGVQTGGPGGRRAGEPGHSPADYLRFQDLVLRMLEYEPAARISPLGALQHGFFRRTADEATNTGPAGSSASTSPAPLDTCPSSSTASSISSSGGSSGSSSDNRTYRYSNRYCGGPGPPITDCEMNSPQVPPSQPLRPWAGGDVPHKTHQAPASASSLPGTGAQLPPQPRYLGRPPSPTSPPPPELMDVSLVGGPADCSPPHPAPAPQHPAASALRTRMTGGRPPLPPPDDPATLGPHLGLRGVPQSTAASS

SMILES | IC50 [1] | Kd [2] | microsomal CLint [3] | microsomal CLint [4] | solubility thermodynamic [5] | Activity [6] | Activity [7] | Activity [8] | Activity [9] | Activity [10] | Activity [11] | Activity [12] | IC50 [13]
CN(C)c1ncc(F)c(-c2cnn3ncccc23)n1 | 57.5 nM | 12 nM | 697 µL/min/mg | 983 µL/min/mg | 30 µg/mL (≈ 116 µM) | 71% | 55% | 53% | 54% | 84% | 100% | 93% | 250 nM
CN(c1nccc(-c2cnn3ncccc23)n1)C1CC1 | 115 nM | 90.4 nM | 71 µL/min/mg | 434 µL/min/mg | 60 µg/mL (≈ 225 µM) | 43% | 100% | 79% | 95% | 96% | 100% | 91% | –

Reference: ChEMBL document CHEMBL4808225, “Discovery and Characterization of Selective and Ligand-Efficient DYRK Inhibitors” (J Med Chem, 2021)
